Yeast growth inh – reduces growth of yeast BB579 in restrictive medium. S. cerevisiae BB579 growth, OD615, 48 h. 0.51% of 140,000 active. inhibition, % at 10 µM;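 active = inhibition above a set limit, 3 SD over the mean compound inhibition, cut at about 44% in these data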
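Detection: OD615 turbidity measurement; Material: Saccharomyces cerevisiae DeaD strain BB579, replicative lifespan model yeast; Timing: 48 h exposure, 30 °C; Doses: single 10 µM dose; Medium: CSMM-D restrictive synthetic medium containing dextrose (glucose); Controls: amphotericin B at 10 µg/mL as positive control.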
PostGolgi yeast – growth inhibition of a yeast mutant, post-Golgi transport screen; post-Golgi transport phenotypic cell assay; inhibition, % at 10 µM; 0.9% of 98,000 active;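 also: yeast cells grown in 1536-well plates; yeast grown about 18 h at 30C before absorbance read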
Yeast life ext – extends the lifespan of yeast; S. cerevisiae growth with nicotinamide, OD615; deaD strain in restrictive glucose medium; inhibition of the nicotinamide effect, % at 10 µM; 0.68% of 130,000 active; AID 775;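 active = inhibition above a set limit, placed 3 SD over the median of all compounds, cut at about 26% in these data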;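 also: 0% = nicotinamide-treated wells and 100% = cells grown without nicotinamide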
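Material: Modified budding yeast, DeaD strain | Medium: Restrictive glucose medium | Probe or stimulus: 1.5 mM nicotinamide | Dosing: Single dose 10 µM compound, 0.25% DMSO | Times: 48 h at 30 °C | Technique: OD615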
PostGolgi ctrl – inhibits growth of the yeast control strain; inhibition, % at 10 µM; 5% of 98,000 active; efflux-deficient yeast background strain, growth absorbance A615, 16 h
An asterisk follows results filed as active. The full list was thinned out, with hits kept by preference. Rule as the data show it, unless noted: active = inhibition above about 30%; inactive = the rest.

FC(F)(F)c1cc(C(F)(F)F)c2ccc(N3CCN(c4ccc(Cl)cc4)CC3)nc2n1 was read as Yeast growth inh -49, PostGolgi yeast 16, Yeast life ext -20 and PostGolgi ctrl 21.
Screening Cc1cccc(NS(=O)(=O)c2cc(C(=O)NCCC3=CCCCC3)ccc2Cl)c1 returned Yeast growth inh -19, PostGolgi yeast 7, Yeast life ext -7 and PostGolgi ctrl 35*.
CCC(=O)NCCn1ccc2ccccc21 was read as Yeast growth inh -12, PostGolgi yeast 12, Yeast life ext -9 and PostGolgi ctrl 2.
For Cc1ccccc1Cn1cnc2c([N+](=O)[O-])c(C)c(C)cc21 the results were Yeast growth inh -81, PostGolgi yeast 14, Yeast life ext 24 and PostGolgi ctrl 40*.
Screening COc1cc(/C=C(\C#N)C(=O)NCC2CCCO2)ccc1O (configuration not stated) returned Yeast growth inh -5 and Yeast life ext -6.
For C=C(C)c1cccc(C(C)(C)NC(=O)Nc2ccc(Cl)cn2)c1 the results were Yeast growth inh -35 and Yeast life ext -2.
`Cc1ccc2nc(SCC(=O)c3cc(C)n(C)c3C)[nH]c2c1` gave Yeast growth inh -50, PostGolgi yeast 1, Yeast life ext -10 and PostGolgi ctrl 33*.
Screening CC(C(=O)NC(=O)NC1CCCCC1)N1CCN(C(c2ccccc2)c2ccccc2)CC1 (configuration not stated) returned Yeast growth inh -15, PostGolgi yeast 2, Yeast life ext -15 and PostGolgi ctrl 28.
For CC(C)CC(c1nnnn1C1CCCC1)N1CCN(c2ccccc2F)CC1 (configuration not stated) the results were Yeast growth inh 0, PostGolgi yeast 72*, Yeast life ext -19 and PostGolgi ctrl 87*.
`O=C(Cc1ccc(Br)cc1)N1CCN(c2ccccc2O)CC1` gave Yeast growth inh -28, PostGolgi yeast -4, Yeast life ext 0 and PostGolgi ctrl 21.
OC(CNCC1CCCO1)Cn1c2ccc(Cl)cc2c2cc(Cl)ccc21 (configuration not stated) was read as Yeast growth inh -66, PostGolgi yeast 90*, Yeast life ext -33 and PostGolgi ctrl 103*.
Screening CCOc1ccc(CCNS(=O)(=O)c2cccc3nsnc23)cc1OCC returned Yeast growth inh -35, PostGolgi yeast 19, Yeast life ext -6 and PostGolgi ctrl 7.
COc1ccc(/C=N/NC(=O)c2ccn[nH]2)cc1COc1ccc(Cl)cc1Cl was read as Yeast growth inh -29, PostGolgi yeast 0, Yeast life ext -10 and PostGolgi ctrl 62*.
`CC(C)CCn1c(SCc2ccc(Cl)cc2)nc2c1c(=O)[nH]c(=O)n2C` gave Yeast growth inh -75, PostGolgi yeast 15, Yeast life ext 32 and PostGolgi ctrl 19.
For CCOc1cccc(C(=O)NNC(=O)CCC(=O)O)c1 the results were Yeast growth inh -58 and Yeast life ext 6.
`C=CCn1c(C)cc(C(=O)CSc2nc3ccccc3c(=O)[nH]2)c1C` gave Yeast growth inh -61, PostGolgi yeast 25, Yeast life ext 69* and PostGolgi ctrl 89*.
For Cc1nn(CC(O)Cn2c3c(c4ccccc42)CCN(C)C3=O)c(C)c1Br (configuration not stated) the results were Yeast growth inh -42, PostGolgi yeast -8, Yeast life ext 7 and PostGolgi ctrl 43*.
`Cc1ccc2[nH]c(=O)c(CN(CCN3CCOCC3)C(=O)Nc3ccccc3F)cc2c1` gave Yeast growth inh -55, PostGolgi yeast 0, Yeast life ext -1 and PostGolgi ctrl 46*.
`O=C(COc1ccc(-n2cnnn2)cc1)NCCc1ccc(F)cc1` gave Yeast growth inh -42, PostGolgi yeast -1, Yeast life ext -8 and PostGolgi ctrl 4.
`Cc1occc1-c1nnc(SCC(=O)c2ccc(F)cc2)o1` gave Yeast growth inh -27, PostGolgi yeast -1, Yeast life ext -6 and PostGolgi ctrl 3.
`Cc1nc(SCc2cccc(Oc3ccccc3)c2)n[nH]1` gave Yeast growth inh -28, PostGolgi yeast 0, Yeast life ext -15 and PostGolgi ctrl 36*.
Screening C/C(=N\NC(=O)c1ccccc1O)c1c(O)cc(C)oc1=O returned Yeast growth inh -22, PostGolgi yeast -1, Yeast life ext 62 and PostGolgi ctrl -4.
Screening Cc1ccccc1-n1ncc2c(SCC(=O)NCc3cccs3)ncnc21 returned Yeast growth inh -69, PostGolgi yeast -20, Yeast life ext -11 and PostGolgi ctrl 10.
Cc1ccccc1N=C(NOCc1ccccc1)c1nonc1N was read as Yeast growth inh -32, PostGolgi yeast 10, Yeast life ext 11 and PostGolgi ctrl 36*.
For CCOC(=O)N1CCN(S(=O)(=O)c2cccc3ccc(C)nc23)CC1 the results were Yeast growth inh -24, PostGolgi yeast -1, Yeast life ext 0 and PostGolgi ctrl 4.
For COC(=O)C1=C(C(=O)OC)C(c2cc(Br)ccc2O)c2sc(=O)[nH]c2S1 (configuration not stated) the results were Yeast growth inh -16 and Yeast life ext 61*.
For CCOc1ccccc1N(CC(=O)Nc1ccc2c(c1)OCCO2)S(C)(=O)=O the results were Yeast growth inh -68, PostGolgi yeast 3, Yeast life ext -4 and PostGolgi ctrl 34*.
For Oc1ccc2ccccc2c1C=Nc1ccc(N2CCOCC2)cc1 the results were Yeast growth inh -16, PostGolgi yeast -4, Yeast life ext 49* and PostGolgi ctrl -2.
For COc1ccc(OC)c(NC(=O)CCN2CCN(c3ccccc3F)CC2)c1 the results were Yeast growth inh -50, PostGolgi yeast 3, Yeast life ext -10 and PostGolgi ctrl -2.
`O=C(NC1CCCCC1)C(c1ccc(O)cc1)N(CC1CCCO1)C(=O)C1COc2ccccc2O1` (configuration not stated) gave Yeast growth inh -10, PostGolgi yeast -8, Yeast life ext -12 and PostGolgi ctrl 6.
O=C1CC(SC(=Nc2ccccc2)Nc2ccccc2)C(=O)N1c1ccc(Cl)cc1 (configuration not stated) was read as Yeast growth inh -25, PostGolgi yeast -3, Yeast life ext -3 and PostGolgi ctrl 0.
`CC(C)C(OC(=O)c1cc2occc2n1C)C(=O)NCc1ccc2c(c1)OCO2` (configuration not stated) gave Yeast growth inh -65, PostGolgi yeast 1, Yeast life ext 6 and PostGolgi ctrl 48*.
`O=C(COc1ccc(Cl)cc1)N(Cc1ccccc1)c1ccccn1` gave Yeast growth inh -25, PostGolgi yeast -4, Yeast life ext 7 and PostGolgi ctrl 33*.
For Cc1nnc(Nc2ccccn2)c2ccccc12 the results were Yeast growth inh 26, PostGolgi yeast -2, Yeast life ext -4 and PostGolgi ctrl 65*.
O=S(=O)(CCc1nc2ccccc2[nH]1)c1ccc(Br)cc1 was read as Yeast growth inh -52 and Yeast life ext 7.
Screening O=C(CSc1nnc(Nc2ccccc2)s1)Nc1cccc(S(=O)(=O)N2CCCCC2)c1 returned Yeast growth inh -12 and Yeast life ext 2.

Assay outcomes as filed in PubChem.
